Bioassay records: PubChem, Johns Hopkins Ion Channel Center
The list is not random: actives were taken first. Their share in the collection is about 2.3%.
TRPC6 inh – inhibitors of mouse TRPC6 channel | Q61143 | HEK293-TRPC6, membrane potential dye, ACh-evoked depolarization; hits give low values | B-score at 10 µM | 310,000 compounds, 1.1% hits | AID 2553;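 active = B-score under library mean minus 3 SD, initial fluorescence not abnormally high, positive integrated signal ratio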;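 note: B-score derived from integrated fluorescence ratio over the kinetic read; more negative B-score means stronger inhibition of depolarization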
Target sequence (Q61143 whole entry, looked up): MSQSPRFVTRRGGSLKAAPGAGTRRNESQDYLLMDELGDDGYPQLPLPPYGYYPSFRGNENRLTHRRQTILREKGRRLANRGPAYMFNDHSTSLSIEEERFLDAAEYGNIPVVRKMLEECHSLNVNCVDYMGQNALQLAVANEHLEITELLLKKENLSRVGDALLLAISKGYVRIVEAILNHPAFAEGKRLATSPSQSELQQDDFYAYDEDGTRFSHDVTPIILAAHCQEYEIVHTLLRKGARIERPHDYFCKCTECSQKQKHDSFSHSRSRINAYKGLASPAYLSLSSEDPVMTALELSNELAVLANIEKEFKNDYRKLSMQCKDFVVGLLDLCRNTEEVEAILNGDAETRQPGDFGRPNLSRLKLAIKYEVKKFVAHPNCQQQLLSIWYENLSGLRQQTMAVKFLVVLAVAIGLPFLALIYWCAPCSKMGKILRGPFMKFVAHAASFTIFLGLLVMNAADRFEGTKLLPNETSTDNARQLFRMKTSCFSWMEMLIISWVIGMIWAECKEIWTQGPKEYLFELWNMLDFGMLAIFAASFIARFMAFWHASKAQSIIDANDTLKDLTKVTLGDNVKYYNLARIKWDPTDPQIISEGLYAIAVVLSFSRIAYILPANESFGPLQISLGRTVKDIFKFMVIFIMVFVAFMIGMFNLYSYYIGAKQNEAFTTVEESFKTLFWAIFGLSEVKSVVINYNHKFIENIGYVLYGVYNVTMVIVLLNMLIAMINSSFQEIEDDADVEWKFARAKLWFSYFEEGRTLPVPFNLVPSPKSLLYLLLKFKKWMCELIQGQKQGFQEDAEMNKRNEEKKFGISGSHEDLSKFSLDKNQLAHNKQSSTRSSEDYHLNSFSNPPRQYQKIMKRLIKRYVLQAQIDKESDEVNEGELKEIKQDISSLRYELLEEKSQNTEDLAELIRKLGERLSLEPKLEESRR
TRPC4 potent – allosterically enhances the mouse TRPC4 cation channel | AID 2227 | HEK293 TRPC4beta/mu-opioid, DAMGO EC20, Fluo-4 Ca2+ flux; hits give high values | 310,000 compounds, 0.42% hits | Q9QUQ5 | B-score at 10 µM;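 active = B-score of calcium response area above 5 SD of library B-scores, with initial fluorescence ratio within 5 SD of library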
TRPC4 agonist – TRPC4 (mouse) channel activation | Q9QUQ5 | HEK293 TRPC4beta/mu-opioid, Fluo4 calcium fluorescence; hits give high values | B-score at 10 µM | 310,000 compounds, 0.49% hits | AID 2237;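 active = B-score above 5 SD of library B-scores, and initial fluorescence ratio not above library mean plus 5 SD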;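 note: positive B-score marks a calcium rise read as TRPC4 activation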
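Technique: kinetic Fluo4 calcium fluorescence; Test system: TRPC4beta and mu-opioid receptor HEK293 stable cells; Measure: B-scored integrated calcium fluorescence ratio; Benchmarks: low control buffer alone, high control maximal DAMGO; Schedule: 45 min room-temperature Fluo4 loading, 110 s read.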
TRPC6 activator – activators of mouse TRPC6 channel; Q61143; HEK293-TRPC6 membrane potential dye fluorescence; hits give high values; B-score at 10 µM; 310,000 compounds, 0.13% hits; AID 2550;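 active = B-score of the integrated fluorescence ratio above library mean plus 3 SD, and starting fluorescence ratio within library mean plus 5 SD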;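 note: higher score means more depolarization so channel activation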
TRPC4 block – TRPC4 (mouse) channel inhibition. Q9QUQ5. HEK293 TRPC4beta/mu-opioid, DAMGO-evoked Fluo4 calcium flux; hits give low values. B-score at 10 µM. 300,000 compounds, 0.39% hits. AID 2247;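 active = B-score over 3 SD under the library average, no early fluorescence shift, positive overall ratio signal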
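Signal: kinetic Fluo4 fluorescence imaging of calcium influx. Material: stable TRPC4beta/mu-opioid receptor HEK293 cells. Probe or stimulus: DAMGO in two steps, submaximal then maximal.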
Numbers stand for hits; n = inactive.

SMILES	TRPC6 inh	TRPC4 potent	TRPC4 agonist	TRPC6 activator	TRPC4 block
Cc1ccc(NS(=O)(=O)c2cc(C(=O)N3CCc4ccccc4C3)ccc2Cl)cc1	n	28	n	n	n
CCOc1cc(C(=O)Nc2ccc(S(=O)(=O)NC3=NCCCCC3)cc2)cc(Br)c1OC	n	n	n	n	n
CCN1CCN(c2ccc(S(=O)(=O)N3CCCCC3)cc2NC(=O)Cc2ccc(OC)cc2)CC1	n	n	63	n	n
Cc1ccc(C)n1-c1ncc(Br)cn1	n	21	n	n	n
COc1ccc(N(CC(=O)Nc2cc(OC)c(OC)cc2C(=O)O)S(=O)(=O)c2c(C)noc2C)cc1	n	n	n	n	n
COc1ccc(C(=O)CN2CCN(CCN3C(=O)c4cccc5cccc(c45)C3=O)CC2)cc1	n	15	n	n	n
CCCCN(CC)CCCNC(=O)c1cn(C)c2ccc(S(=O)(=O)N(C)C3CCCCC3)cc2c1=O	n	12	n	n	n
COCCNC(=O)C(c1cccs1)N(Cc1cccs1)C(=O)Cn1nnc2ccccc21 (centres undefined)	n	n	n	n	n
COc1ccc(OC)c(Nc2cc(-c3ccccc3)nc(N)n2)c1	-5.43	n	n	n	-7
COc1ccc2c(=O)c(Oc3ccc(C(=O)O)cc3)c(C(F)(F)F)oc2c1	n	n	n	n	n
O=C(NCCNC1CCC(c2ccccc2)CC1)c1ccc(F)cc1 (centres undefined)	n	n	61	n	n
Cc1cc(C)n2nc(SCC(=O)NC3CCCCC3)nc2n1	n	n	n	n	n
CCN1CCN(c2c(Cl)cccc2NC(=O)c2cccs2)CC1	n	39	n	n	n
Cc1ccc(C(C)(C)C)c(OCCCn2ccnc2)c1	n	n	n	n	n
O=C(COC(=O)CSc1ccc([N+](=O)[O-])cc1)NCc1ccco1	n	n	n	n	n
Cc1sc(NC(=O)C2CSC3(C)CCC(=O)N23)nc1-c1ccc(F)cc1 (centres undefined)	n	n	n	n	n
CC1CC(C)CN(CCCNC(=O)COc2cc(=O)n(C)c3ccccc23)C1 (centres undefined)	n	10	85	n	n
c1ccc(CNc2nc(-c3cccs3)nc3ccccc23)nc1	n	n	n	n	-6
O=C(Nc1ccc(N2CCCC2)c(Cl)c1)c1ccc([N+](=O)[O-])cc1	n	n	n	n	n
Cc1cc(C)n(C(=O)/C(C#N)=N/Nc2cc(Cl)cc(Cl)c2)n1	-6.5	n	n	n	n
Cc1nc2ccccc2n1CCOc1ccc(F)cc1	n	n	n	n	-6
CCCCCOc1ccc(/C(C)=N/NC2=NCCN2)cc1	n	n	n	n	n
CN1CCCC(OC(=O)c2ccccc2Br)C1 (centres undefined)	n	10	n	n	n
CCOc1ccc(-n2c(C)c(C(C)=O)c3cc(O)ccc32)cc1	n	11	n	n	n
S=C(NCCc1ccccn1)Nc1ccccc1Cl	n	n	n	n	n
SMILES	TRPC6 inh	TRPC4 potent	TRPC4 agonist	TRPC6 activator	TRPC4 block
Cc1ccc(/C=C/C(=O)NCc2cccs2)o1	n	n	n	n	n
CC(=O)Nc1cccn(Cc2c(Cl)cccc2Cl)c1=O	n	n	n	n	n
CCCCN(C)CCCNC(=O)C1CCC(CNS(=O)(=O)c2c(C)cc(C)cc2C)CC1 (centres undefined)	n	12	n	n	n
Cc1nc(C(F)(F)F)nc(Nc2ccc(N=Nc3ccccc3)cc2)c1C#N	n	n	n	n	n
Cc1cccc(C)c1OCC(O)CN (centres undefined)	n	n	163	n	n
CCOC(=O)C1=C(CNCCc2ccc(Cl)cc2)NC(=O)NC1c1cccc([N+](=O)[O-])c1 (centres undefined)	n	17	n	n	n
O=C(COC(=O)C1CCC1)NCCc1ccc(Cl)cc1Cl	n	n	n	n	n
O=C(c1ccco1)N1CCN(C(=O)C23CC4CC(CC(C4)C2)C3)CC1	n	n	n	n	n
Cc1ccc(-n2c(SCC(N)=O)nnc2-c2cccnc2)c(C)c1	n	n	n	n	n
O=C(Nc1ccc([N+](=O)[O-])cc1)N1CCN(C(=O)C2CCCO2)CC1 (centres undefined)	n	n	n	n	n
CSCc1c(C(=O)NCCc2ccccn2)oc2ccccc12	n	12	n	n	n
COc1cc(OC)cc(C(=O)NC(=S)NNC(=O)[C@H]2C[C@@H]2c2ccccc2)c1	n	n	192	n	n
COc1ccc(C2CC(c3ccccc3)Nc3nc(NC(=O)c4cccs4)nn32)cc1 (centres undefined)	n	n	n	n	-6
CCCC1C(=O)Nc2ccccc2N1C(=O)c1ccc(C(C)(C)C)cc1 (centres undefined)	n	16	n	n	n
Cc1ccc(CNC(=O)CCS(=O)(=O)c2ccc3c(c2)CC(C)N3C(=O)C2CC2)cc1 (centres undefined)	n	n	n	n	n
CC(C)(C)c1csc(NC(=O)Cc2cccs2)n1	n	69	n	n	n
COc1cccc(CNC(=O)CCC2CCCN(c3cc(C)nc(N(C)C)n3)C2)c1 (centres undefined)	n	n	n	n	-6
CCN1CCN(c2ccc(S(=O)(=O)N3CCCCC3)cc2NC(=O)c2ccccc2)CC1	n	n	n	n	n
C/[N+]([O-])=C\c1cccc(OCCN2CCN(c3ncc(C(F)(F)F)cc3Cl)CC2)c1	n	12	n	n	n
Cc1ccc(C2=NS(=O)(=O)N(C)C(C(=O)NC3CCCC3)=C2)cc1	n	n	n	n	n
CN(CCNC(=O)CCCOc1cc(=O)n(C)c2ccccc12)Cc1ccccc1	n	n	99	n	n
CC1=NN(c2ccccc2)C(=O)/C1=C/c1c(O)n(-c2ccc(F)c(Cl)c2)[nH]c1=O	n	n	n	n	-8
FC(F)C(F)(F)c1cc(-c2ccc(Cl)cc2)n[nH]1	n	n	50	n	n
O=[N+]([O-])c1ccc(O)c(C2=NNC(c3ccccc3F)C2)c1 (centres undefined)	n	n	101	n	-6
CCCN1C(=O)/C(=C/c2c(N3CCNC(=O)C3CC(=O)OCC)nc3c(C)cccn3c2=O)SC1=S (centres undefined)	n	n	n	27	n
COc1ccc(Br)cc1/C(C)=N/NC1=NCCN1	n	n	n	n	n
Cc1cccc(N(Cc2ccccc2)C(=O)CSC(C)C(=O)Nc2cc(C)on2)c1 (centres undefined)	n	n	n	n	-6
CCOC(=O)c1cc2c(=O)n3ccccc3nc2n(C(C)C)c1=NC(=O)c1c(-c2ccccc2Cl)noc1C	n	n	n	n	-8
CCCC(=O)Nc1ccc(C(=O)NNC(=S)NC(=O)c2cccs2)cc1	n	n	n	n	n
Cc1cc(=O)n(Cc2ccccc2)c2ccccc12	n	n	n	n	n
